Our source for the IC50 and EC50 values is publication PMC7470514 (RSC Chemical Biology, 2020).

Assay type in all cases: cell-based
In assay [1] the target is T1, S. pneumoniae ComD1 receptor (Streptococcus pneumoniae serotype 2, UniProt A0A0H2ZM50).
T1 sequence (A0A0H2ZM50 1-441): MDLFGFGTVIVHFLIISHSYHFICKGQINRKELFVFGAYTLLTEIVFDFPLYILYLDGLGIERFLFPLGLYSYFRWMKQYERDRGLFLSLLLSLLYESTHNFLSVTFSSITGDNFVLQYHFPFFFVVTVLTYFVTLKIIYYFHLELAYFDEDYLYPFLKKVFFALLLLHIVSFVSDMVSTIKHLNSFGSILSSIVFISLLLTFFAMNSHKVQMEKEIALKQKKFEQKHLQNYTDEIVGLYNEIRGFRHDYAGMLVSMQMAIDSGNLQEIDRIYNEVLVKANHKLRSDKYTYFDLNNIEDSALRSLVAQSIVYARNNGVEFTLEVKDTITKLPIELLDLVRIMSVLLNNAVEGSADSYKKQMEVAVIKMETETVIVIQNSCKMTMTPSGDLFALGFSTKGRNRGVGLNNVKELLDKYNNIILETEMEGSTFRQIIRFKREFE
Nature of the assay: β-galactosidase reporter assay, competitive inhibition. The essentials: (§1)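 Cultures were prepared as for agonism: overnight THY with chloramphenicol, diluted to early exponential phase. Wells held native CSP at a fully activating level (50 nM CSP1 for D39/ComD1; 250 nM CSP2 for TIGR4/ComD2), with test peptide added from a 1 mM stock in triplicate. Controls were CSP plus DMSO, and DMSO alone. Plates were incubated 30 min at 37 °C, then lysed and read by ONPG. IC50 was taken from concentration series.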

Assay [2] deals with T1, S. pneumoniae ComD1 receptor. Description: β-galactosidase reporter assay, agonism. The essentials:
(§2)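 Reporter strains carry lacZ under the comX promoter. Strains were grown from THY agar (5% horse serum, 4 μg mL−1 chloramphenicol; 8 h, 37 °C, 5% CO2), then overnight (15 h) in THY with chloramphenicol. Cultures were diluted 1:50 (D39) or 1:10 (TIGR4) and grown to OD600 0.30–0.35 or 0.20–0.25.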

Assay [3] has as its target T2, S. pneumoniae ComD2 receptor (Streptococcus pneumoniae serotype 4, UniProt A0A0H2US84).
T2 sequence (A0A0H2US84 1-441): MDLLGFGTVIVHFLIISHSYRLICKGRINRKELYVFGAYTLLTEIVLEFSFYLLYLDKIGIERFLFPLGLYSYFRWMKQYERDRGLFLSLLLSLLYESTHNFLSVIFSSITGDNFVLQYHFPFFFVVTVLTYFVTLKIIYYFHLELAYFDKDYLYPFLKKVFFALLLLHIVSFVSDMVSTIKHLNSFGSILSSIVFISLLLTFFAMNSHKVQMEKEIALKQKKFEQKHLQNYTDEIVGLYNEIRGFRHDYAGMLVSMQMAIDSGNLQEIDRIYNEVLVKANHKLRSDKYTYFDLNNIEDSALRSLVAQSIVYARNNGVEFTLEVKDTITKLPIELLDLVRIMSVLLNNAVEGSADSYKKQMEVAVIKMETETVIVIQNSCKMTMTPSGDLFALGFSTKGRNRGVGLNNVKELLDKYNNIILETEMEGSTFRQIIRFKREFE
Description: β-galactosidase reporter assay, agonism. The essentials: as §2

For assay [4], the target named is T2, S. pneumoniae ComD2 receptor. Description: β-galactosidase reporter assay, competitive inhibition. The essentials: as §1

“And” between values parts separate entries of the source, which are not always exact repeats. Identical values can stand only once. Where no end group is shown, it is not given here. A value given as a limit tells only on which side of the number the result lay.

Consider “AMRLTHNIFFNFFKRR [S. mitis-CSP-2-E1AI2MQ4L]”, for which the IC50 in assay [1] is 0.0542 µM.

As to “EMRLTHIIFFNFFKRR [S. mitis-CSP-2-I2MQ4LN7I]”, the EC50 in assay [2] was 0.155 µM; in assay [3] it was 0.187 µM.

For “EMRLTHNIFFNLFKRR [S. mitis-CSP-2-I2MQ4LF12L]”, the EC50 in assay [2] turned out to be 0.0171 µM; in assay [3], 0.139 µM.

For the sequence “AMRQTHIFFFNFFKRR [S. mitis-CSP-2-E1AI2MN7II8F]”, the IC50 in assay [1] was determined as 0.141 µM; in assay [4] it was 0.0329 µM.

For the sequence “EIRLTHFFFFNFFKRR [S. mitis-CSP-2-Q4LN7FI8F]”, the results for the EC50 in assay [2] and in assay [3] were 0.427 µM and 0.0872 µM, respectively.

Consider “EMRQTHFIFFNLFKRR [S. mitis-CSP-2-I2MN7FF12L]”, for which the EC50 amounted to 0.0728 µM in assay [2] and 0.112 µM in assay [3].

Consider “EMRQTHNFFFFFFKRR [S. mitis-CSP-2-I2MI8FN11F]”, for which the EC50 in assay [2] is < 0.1 µM and 0.00695 µM; in assay [3] it was < 0.1 µM and 0.0262 µM.

On to “EIRQTHNIFFFLFKRR [S. mitis-CSP-2-N11FF12L]”, for which the EC50 came to 0.00497 µM in assay [2] and 0.127 µM in assay [3].

Turning to EIRLTHNIFFNFFKRR [S. mitis-CSP-2-Q4L], the EC50 was 0.0882 µM in assay [2] and 0.252 µM in assay [3].

As for “EIRQTHIFFFNLFKRR [S. mitis-CSP-2-N7II8FF12L]”, the EC50 in assay [2] came to 0.891 µM.

Regarding “EIRLTHFIFFNFFKRR [S. mitis-CSP-2-Q4LN7F]”, the EC50 in assay [2] was 0.371 µM; in assay [3] it was 0.322 µM.

Turning to “EMRLTHNIFFNFFKRR [S. mitis-CSP-2-I2MQ4L]”, the EC50 turned out to be 0.0499 µM in assay [2] and 0.141 µM in assay [3].

Regarding “EMRLTHFIFFNFFKRR [S. mitis-CSP-2-I2MQ4LN7F]”, the figures for the EC50 in assay [2] and in assay [3] were 0.137 µM and 0.0756 µM, respectively.

On to “AIRQTHIFFFNFFKRR [S. mitis-CSP-2-E1AN7II8F]”, for which the values for the IC50 in assay [1] and in assay [4] were 0.204 µM and 0.135 µM, respectively.

With “EIRQTHIFFFNFFKRR [S. mitis-CSP-2-N7II8F]”, the EC50 in assay [2] was determined as 0.0872 µM; in assay [3] it was 0.0228 µM.

With “EIRLTHNFFFNFFKRR [S. mitis-CSP-2-Q4LI8F]”, the EC50 in assay [2] came to 0.28 µM; in assay [3], 0.37 µM.

As to “EMRQTHIIFFNFFKRR [S. mitis-CSP-2-I2MN7I]”, the EC50 was 0.448 µM in assay [2] and 0.0548 µM in assay [3].

As to “EIRQTHFFFFNLFKRR [S. mitis-CSP-2-N7FI8FF12L]”, the EC50 is 0.101 µM in assay [2] and 0.0676 µM in assay [3].

In assay [3], “EIRQTHFFFFNFFKRR [S. mitis-CSP-2-N7FI8F]” returned an EC50 of 0.0246 µM.

With “EIRQTHFIFFNLFKRR [S. mitis-CSP-2-N7FF12L]”, the EC50 in assay [2] was 0.156 µM; in assay [3], 0.533 µM.

As for “EMRLTHNIFFFFFKRR [S. mitis-CSP-2-I2MQ4LN11F]”, the figures for the EC50 in assay [2] and in assay [3] were 0.0148 µM and 0.188 µM, respectively.

Regarding “AMRLTHNFFFNFFKRR [S. mitis-CSP-2-E1AI2MQ4LI8F]”, the IC50 in assay [1] was 0.317 µM.

“AMRQTHNIFFNFFKRR [S. mitis-CSP-2-E1AI2M]” displayed a 50% inhibitory concentration (IC50) in assay [1] of 0.0854 µM.

As for EMRQTHNIFFNFFKRR [S. mitis-CSP-2-I2M], the values for the EC50 in assay [2] and in assay [3] were 0.0877 µM and 0.136 µM, respectively.

“AMRQTHFFFFNFFKRR [S. mitis-CSP-2-E1AI2MN7FI8F]”: the results for the half-maximal inhibitory concentration (IC50) in assay [1] and in assay [4] were 0.294 µM and 0.418 µM, respectively.

For the sequence “AMRQTHNFFFNFFKRR [S. mitis-CSP-2-E1AI2MI8F]”, in assay [1], the IC50 worked out at 0.143 µM.

Regarding “EIRLTHIIFFNFFKRR [S. mitis-CSP-2-Q4LN7I]”, the results for the EC50 in assay [2] and in assay [3] were 0.348 µM and 0.315 µM, respectively.

On to EIRQTHNIFFFFFKRR [S. mitis-CSP-2-N11F], for which the results for the EC50 in assay [2] and in assay [3] were 0.00463 µM and 0.22 µM, respectively.

Consider “EIRLTHNIFFNLFKRR [S. mitis-CSP-2-Q4LF12L]”, for which the EC50 was found to be 0.0687 µM in assay [2] and 0.202 µM in assay [3].

“EMRQTHNIFFFFFKRR [S. mitis-CSP-2-I2MN11F]”: the EC50 in assay [2] was found to be 0.0177 µM; in assay [3], 0.753 µM.

EIRQTHNIFFNLFKRR [S. mitis-CSP-2-F12L]: the EC50 in assay [2] is 0.0543 µM; in assay [3], 0.813 µM.

Consider “EIRLTHFIFFNLFKRR [S. mitis-CSP-2-Q4LN7FF12L]”, for which the response in assay [2] was half-maximal at 0.426 µM (EC50).

For EIRQTHFIFFNFFKRR [S. mitis-CSP-2-N7F], the EC50 in assay [2] came out at 0.14 µM; in assay [3], 0.471 µM.

As for “EIRQTHNFFFFFFKRR [S. mitis-CSP-2-I8FN11F]”, the EC50 is 0.0122 µM in assay [2] and 0.284 µM in assay [3].

“EMRLTHNFFFNFFKRR [S. mitis-CSP-2-I2MQ4LI8F]”: the EC50 in assay [2] is < 0.1 µM and 0.042 µM; in assay [3], < 0.1 µM and 0.03 µM.

For EIRQTHNFFFNFFKRR [S. mitis-CSP-2-I8F], the concentration for a half-maximal effect (EC50) in assay [2] was determined as 0.128 µM; in assay [3], 0.209 µM.

For EIRQTHNIFFNFFKRR [S. mitis-CSP-2], the EC50 turned out to be 0.663 µM in assay [2] and 0.635 µM in assay [3].

“EIRLTHNIFFFFFKRR [S. mitis-CSP-2-Q4LN11F]”: the EC50 in assay [2] came out at 0.00938 µM; in assay [3], 0.434 µM.

Regarding “EIRQTHNFFFNLFKRR [S. mitis-CSP-2-I8FF12L]”, the half-maximal effective concentration (EC50) came to 0.16 µM in assay [2] and 0.202 µM in assay [3].

For the sequence “EMRQTHIIFFFFFKRR [S. mitis-CSP-2-I2MN7IN11F]”, a half-maximal effect in assay [2] (EC50) was put at 0.568 µM.

For the sequence “EMRQTHIFFFNFFKRR [S. mitis-CSP-2-I2MN7II8F]”, the EC50 was < 0.1 µM and 0.0616 µM in assay [2]; < 0.1 µM and 0.00267 µM in assay [3].

“EMRQTHNFFFNFFKRR [S. mitis-CSP-2-I2MI8F]”: the EC50 in assay [2] was found to be 0.151 µM; in assay [3], 0.0832 µM.

As for “EIRQTHIIFFNLFKRR [S. mitis-CSP-2-N7IF12L]”, the EC50 was determined as 0.613 µM in assay [2] and 0.321 µM in assay [3].

Consider EIRQTHIIFFNFFKRR [S. mitis-CSP-2-N7I], for which the EC50 in assay [2] is 0.101 µM; in assay [3], 0.211 µM.

As for “EMRQTHFFFFNFFKRR [S. mitis-CSP-2-I2MN7FI8F]”, the EC50 in assay [2] is < 0.1 µM and 0.0636 µM; in assay [3], < 0.1 µM and 0.0135 µM.

“EIRLTHIFFFNFFKRR [S. mitis-CSP-2-Q4LN7II8F]” yielded an EC50 in assay [2] of 0.242 µM.

As to “EMRQTHNIFFNLFKRR [S. mitis-CSP-2-I2MF12L]”, the EC50 was 0.0258 µM in assay [2] and 0.146 µM in assay [3].

The sequence AIRQTHNIFFNFFKRR [S. mitis-CSP-2-E1A] returned an IC50 in assay [1] of 0.497 µM.

Regarding “EMRQTHFIFFNFFKRR [S. mitis-CSP-2-I2MN7F]”, the EC50 in assay [2] was found to be 0.131 µM; in assay [3], 0.123 µM.
